Here are results for 25 molecules from ChEMBL document CHEMBL1139140, “Synthesis, antimycobacterial activity evaluation, and QSAR studies of chalcone derivatives” (2007).

Experiment [1] relates to Mycobacterium tuberculosis. Kind of experiment: Antimicrobial activity against Mycobacterium tuberculosis H37Rv at 50 ug/ml assessed as reduction of relative light units. Type of experiment: functional. Details: scale not given: the % may be the effect or the level left. The gist of the method: (§1)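 Luciferase reporter phage assay on M. tuberculosis H37Rv. Bacteria (McFarland No.2 suspension) in G7H9, with or without compound, incubated 72 h at 37 °C; two drug-free controls per sample. Phage phAE129 with CaCl2 added, then 4 h at 37 °C. D-luciferin (0.3 mM, citrate pH 4.5) added; RLU read after 10 s integration, duplicate readings averaged. Percent RLU reduction versus control; repeated if control mean RLU <1000.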

In experiment [2] the test system is Mycobacterium tuberculosis. Kind of experiment: Antimicrobial activity against Mycobacterium tuberculosis H37Rv at 100 ug/ml assessed as reduction of relative light units. It counts as functional. More on the design: scale not given: the % may be the effect or the level left. The gist of the method:
as §1

Consider `COc1ccccc1/C=C/C(=O)c1ccc([N+](=O)[O-])cc1`, for which the Activity in experiment [1] is 94.3%; in experiment [2], 98.15%.

Consider `COc1ccc(C(=O)/C=C/c2ccc(SC)cc2)cc1`, for which the Activity turned out to be 7.36% in experiment [1] and 17.38% in experiment [2].

Consider `CSc1ccc(/C=C/C(=O)c2ccc([N+](=O)[O-])cc2)cc1`, for which the figures for the Activity in experiment [1] and in experiment [2] were 30.95% and 48.06%, respectively.

Consider `CSc1ccc(/C=C/C(=O)c2ccc(Cl)cc2)cc1`, for which the figures for the Activity in experiment [1] and in experiment [2] were 24.06% and 48.83%, respectively.

`COc1ccc(/C=C/C(=O)c2cccc(O)c2)cc1`: the results for the Activity in experiment [1] and in experiment [2] were 98.9% and 99.04%, respectively.

`CSc1ccc(/C=C/C(=O)c2ccc(Cl)cc2Cl)cc1`: the Activity in experiment [1] and in experiment [2] was 0% throughout.

On to `CN(C)c1ccc(/C=C/C(=O)c2cccc([N+](=O)[O-])c2)cc1`, for which the Activity in experiment [1] worked out at 90.06%; in experiment [2] it was 96.22%.

For the molecule `COc1ccc(/C=C/C(=O)c2cccc([N+](=O)[O-])c2)cc1OC`, the Activity in experiment [1] is given as 64.61%; in experiment [2], 89.27%.

For the molecule `COc1ccc(/C=C/C(=O)c2cccc([N+](=O)[O-])c2)c(OC)c1`, the values for the Activity in experiment [1] and in experiment [2] were 92.19% and 96.45%, respectively.

In the case of `COc1cc(/C=C/C(=O)c2ccccc2)cc(OC)c1OC`, the results for the Activity in experiment [1] and in experiment [2] were 43.16% and 63.9%, respectively.

For `CN(C)c1ccc(/C=C/C(=O)c2ccccc2)cc1`, the Activity is listed as 70.02% in experiment [1] and 70.18% in experiment [2].

For the molecule `CSc1ccc(/C=C/C(=O)c2ccc(C)cc2)cc1`, the Activity was 16.88% in experiment [1] and 51.59% in experiment [2].

`CSc1ccc(/C=C/C(=O)c2ccc(Br)cc2)cc1`: the Activity in experiment [1] is listed as 0%; in experiment [2], 21.87%.

As to `COc1ccc(/C=C/C(=O)c2ccc(C)cc2)cc1`, the Activity in experiment [1] was 60.24%; in experiment [2], 98.52%.

Turning to `O=C(/C=C/c1ccccc1)c1ccccc1` [CHALCONE], the Activity in experiment [1] was found to be 41.93%; in experiment [2], 50.64%.

As to `CSc1ccc(/C=C/C(=O)c2cccc(O)c2)cc1`, the Activity was found to be 31.59% in experiment [1] and 98.86% in experiment [2].

`CSc1ccc(/C=C/C(=O)c2cccc([N+](=O)[O-])c2)cc1`: the Activity in experiment [1] and in experiment [2] was 0% in each case.

For `CSc1ccc(/C=C/C(=O)c2ccccc2)cc1`, the Activity in experiment [1] turned out to be 46.29%; in experiment [2], 66.51%.

In the case of `CSc1ccc(/C=C/C(=O)c2ccccc2O)cc1`, the Activity in experiment [1] worked out at 68.41%; in experiment [2] it was 90.52%.

Consider `COc1ccccc1/C=C/C(=O)c1cccc([N+](=O)[O-])c1`, for which the Activity in experiment [1] came out at 84.16%; in experiment [2], 97.94%.

On to `COc1ccc(/C=C/C(=O)c2ccccc2)cc1` [4-METHOXY CHALCONE], for which the Activity in experiment [1] turned out to be 58.75%; in experiment [2], 65.08%.

Regarding `COc1ccc(/C=C/C(=O)c2ccc(Cl)cc2Cl)cc1OC`, the Activity in experiment [1] is reported as 0%; in experiment [2], 12.17%.

Consider `CSc1ccc(/C=C/C(=O)c2ccc(O)cc2)cc1`, for which the results for the Activity in experiment [1] and in experiment [2] were 29.25% and 55.16%, respectively.

For `COc1ccccc1/C=C/C(=O)c1ccccc1`, the results for the Activity in experiment [1] and in experiment [2] were 66.07% and 72.98%, respectively.

Regarding `CN(C)c1ccc(/C=C/C(=O)c2ccc(Cl)cc2Cl)cc1`, the Activity in experiment [1] amounted to 31.55%; in experiment [2], 33.8%.
